Source: ChEMBL document CHEMBL2163187, “Neomaclafungins A-I: oligomycin-class macrolides from a marine-derived actinomycete” (2012)
In brackets after ≈: the same amount, converted by molar mass.

system: Trichophyton mentagrophytes; assay: Antifungal activity against Trichophyton mentagrophytes ATCC 9533; assay type: functional
In short: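 Microbial assay against Trichophyton mentagrophytes ATCC 9533. Compounds were tested at concentrations from 10 μg/mL to 10 ng/mL.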

Compared with `CC[C@H]1/C=C/C=C/CC[C@@H](O)[C@@H](C)[C@@H](O)C[C@@H](OC)C[C@@H](O)[C@H](C)[C@H](O)[C@@H](C)/C=C/C(=O)O[C@H]2C[C@@]3(CC[C@H](C)[C@H](C[C@@H](C)O)O3)O[C@@H](CC1)[C@H]2CCC(C)O` (stereo not given in full), `CC[C@@H](O)C[C@@H]1O[C@@]2(CC[C@@H]1C)C[C@@H]1OC(=O)/C=C/[C@H](C)[C@@H](O)[C@@H](C)[C@H](O)C[C@H](OC)C[C@H](O)[C@H](C)[C@H](O)CC/C=C/C=C/[C@H](CC)CC[C@H](O2)[C@H]1CCC(C)O` (stereo not given in full) is 3-fold lower in MIC: 3 µg/mL (≈ 3.77 µM) for the first, 1 µg/mL (≈ 1.24 µM) for the second.

Compared with `CC[C@@H](O)C[C@@H]1O[C@@]2(CC[C@@H]1C)C[C@@H]1OC(=O)/C=C/[C@H](C)[C@@H](O)[C@@H](C)[C@H](O)C[C@H](OC)C[C@H](O)[C@H](C)[C@H](O)CC/C=C/C=C/[C@H](CC)CC[C@H](O2)[C@H]1CCCO`, `CC[C@H]1/C=C/C=C/CC[C@@H](O)[C@@H](C)[C@@H](O)C[C@@H](OC)C[C@@H](O)[C@H](C)[C@H](O)[C@@H](C)/C=C/C(=O)O[C@H]2C[C@@]3(CC[C@H](C)[C@H](C[C@@H](C)O)O3)O[C@@H](CC1)[C@H]2CCCO` [NEOMACLAFUNGIN A] is 3-fold higher in MIC: 1 µg/mL (≈ 1.26 µM) for the first, 3 µg/mL (≈ 3.84 µM) for the second.

Compared with `CC[C@H]1/C=C/C=C/CC[C@@H](O)[C@@H](C)[C@@H](O)C[C@@H](OC)C[C@@H](O)[C@H](C)[C@H](O)[C@@H](C)/C=C/C(=O)O[C@H]2C[C@@]3(CC[C@H](C)[C@H](C[C@@H](C)O)O3)O[C@@H](CC1)[C@H]2CC`, `CCC[C@H]1[C@@H]2C[C@@]3(CC[C@H](C)[C@H](C[C@@H](C)O)O3)O[C@H]1CC[C@@H](CC)/C=C/C=C/CC[C@@H](O)[C@@H](C)[C@@H](O)C[C@@H](OC)C[C@@H](O)[C@H](C)[C@H](O)[C@@H](C)/C=C/C(=O)O2` is 3-fold higher in MIC: 1 µg/mL (≈ 1.33 µM) for the first, 3 µg/mL (≈ 3.92 µM) for the second.

`CCCC[C@H]1[C@@H]2C[C@@]3(CC[C@H](C)[C@H](C[C@@H](C)O)O3)O[C@H]1CC[C@@H](CC)/C=C/C=C/CC[C@@H](O)[C@@H](C)[C@@H](O)C[C@@H](OC)C[C@@H](O)[C@H](C)[C@H](O)[C@@H](C)/C=C/C(=O)O2` and `CCCCC[C@H]1[C@@H]2C[C@@]3(CC[C@H](C)[C@H](C[C@@H](C)O)O3)O[C@H]1CC[C@@H](CC)/C=C/C=C/CC[C@@H](O)[C@@H](C)[C@@H](O)C[C@@H](OC)C[C@@H](O)[C@H](C)[C@H](O)[C@@H](C)/C=C/C(=O)O2` are the same in MIC: 3 µg/mL (≈ 3.85 µM) for the first, 3 µg/mL (≈ 3.78 µM) for the second.

Going from `CCC[C@H]1[C@@H]2C[C@@]3(CC[C@H](C)[C@H](C[C@H](O)CC)O3)O[C@H]1CC[C@@H](CC)/C=C/C=C/CC[C@@H](O)[C@@H](C)[C@@H](O)C[C@@H](OC)C[C@@H](O)[C@H](C)[C@H](O)[C@@H](C)/C=C/C(=O)O2` to `CC[C@@H]1/C=C/C=C/C[C@H](C)[C@H](O)[C@](C)(O)C(=O)[C@H](C)[C@@H](O)[C@H](C)C(=O)[C@H](C)[C@@H](O)[C@H](C)/C=C/C(=O)O[C@H]2[C@@H](C)[C@@H](CC1)O[C@@]1(CC[C@@H](C)[C@@H](C[C@H](C)O)O1)[C@@H]2C` [OLIGOMYCIN A], the MIC rises from 3 µg/mL (≈ 3.85 µM) to 10 µg/mL (≈ 12.6 µM) (3.3-fold).
